Format in all cases: functional, cell-based
In one assay the test system is HT-29. The assay is described as follows: Antitumor activity against human HT-29 cells after 48 hours hrs by SRB assay. Particulars: HT-29, 48 h. A digest of the protocol: (§1)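 Seeded cells were exposed to each compound across a broad concentration range for 48 h. Growth was read by sulforhodamine B staining, compared against untreated control. Values are mean ± SEM, n = 3–6.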

The test system of a further assay is Caco-2. The assay is described as follows: Antitumor activity against human Caco-2 cells after 48 hours hrs by SRB assay. The note with it: Caco-2, 48 h. The method in brief:
as §1

The next assay relates to MCF7. Briefly: Antitumor activity against human MCF7 cells after 48 hours hrs by SRB assay. The note with it: MCF7, 48 h. The method in brief: as §1

The structures appear in SMILES notation.

Take `COc1cc(NC(C)CCCNC(C)=O)c2ncccc2c1` (stereo unspecified): the values for the IC50 in the assay with HT-29, with Caco-2 and in the assay with MCF7 were above 100 µM, 46 µM and 57.3 µM, respectively.
Taken in the same sequence, the figures for `O=C(O)c1cc2ccccc2nc1Cl` were above 100 µM, 81 µM and above 100 µM.
In the same order, the values of `COc1cc(NC(C)CCCN2C(=O)CN(C(C)=O)C2(C)C)c2ncccc2c1` (stereo unspecified) are above 100 µM, 60 µM and above 100 µM.
Taken in the same sequence, the figures for `COc1cc(N)c2ncccc2c1` were above 100 µM, above 100 µM and 86.5 µM.
For the compound `COc1cc(NC(C)CCCNC(=O)CN2C(=O)[C@H](C)NC23CCCCC3)c2ncccc2c1` (stereo partly specified), the IC50 with HT-29 is above 100 µM; with Caco-2 it was 74.7 µM; in the assay with MCF7 it was 27 µM.
In the same order, the values of `COc1cc(NC(C)CCCN)c2ncccc2c1` (stereo unspecified) [PRIMAQUINE] are 69.7 µM, 48 µM and 6.9 µM.
In the same order, the values of `COc1cc(NC(C)CCCN2C(=O)[C@H](C)NC2(C)C)c2ncccc2c1` (stereo partly specified) are above 100 µM, 71 µM and 42.3 µM.
In the same order, the values of `COc1cc(NC(C)CCCNC(=O)CN2C(=O)[C@H](C)NC2(C)C)c2ncccc2c1` (stereo partly specified) are above 100 µM, 58 µM and 38.3 µM.
Take `FC(F)(F)c1ccc2c(Cl)ccnc2c1`: the half-inhibitory concentration (IC50) is above 100 µM in the assay on HT-29, 52.3 µM in the assay with Caco-2 and 63 µM in the assay with MCF7.
In the case of `COc1cc(NC(C)CCCN2C(=O)CN(C(=O)[C@H](C)N)C2(C)C)c2ncccc2c1` (stereo partly specified), the IC50 with HT-29 is 46.3 µM; in the assay with Caco-2, above 100 µM; with MCF7, 20 µM.
Taken in the same sequence, the figures for `COc1cc(NC(C)CCCNC(=O)CNC(=O)[C@H](C)N)c2ncccc2c1` (stereo partly specified) were 92.3 µM, above 100 µM and 21.3 µM.
`COc1cc(NC(C)CCCNC(=O)C2CCCN2C(=O)[C@@H](C)N)c2ncccc2c1` (stereo partly specified): the IC50 was above 100 µM with HT-29, 64 µM in the assay with Caco-2 and 15 µM in the assay with MCF7.

The record behind these values is ChEMBL document CHEMBL1156744, “Anti-tumoral activity of imidazoquines, a new class of antimalarials derived from primaquine” (Bioorg Med Chem Lett, 2009).
